# Results reported in ChEMBL document CHEMBL3526029, “Disposition and metabolism of GSK2251052 in humans: a novel boron-containing antibiotic” (Drug Metab Dispos, 2013).
# How the values were obtained:
# [1] = AUC (0 to t) in healthy human plasma at 1500 mg, iv infusion for 1 hr as single dose; format: ADME, organism-based
# Outline: (§1)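 Six fasted healthy men received 1500 mg [14C]GSK2251052 as a 1-h constant-rate i.v. infusion. K2EDTA plasma was sampled from predose to 72 h, with profiling samples added at 96, 144 and 336 h. Parent and M3 were measured by validated LC/MS/MS after methanol/formic acid precipitation with stable-label internal standards (range 5–10,000 ng/ml). Noncompartmental analysis used actual times, linear-up/log-down trapezoids and CL = dose/AUC(0-∞).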
# [2] = AUC (0 to infinity) in healthy human plasma at 1500 mg, iv infusion for 1 hr as single dose; format: ADME, organism-based; parameters: dose 1500 mg, route intravenous, time infinity; outline: as §1
# [3] = Cmax in healthy human plasma at 1500 mg, iv infusion for 1 hr as single dose; format: ADME, organism-based; parameters: dose 1500 mg, route intravenous; outline: as §1
# [4] = Clearance in healthy human plasma at 1500 mg, iv infusion for 1 hr as single dose; format: ADME, organism-based; outline: as §1
# [5] = Volume of distribution at steady state in healthy human plasma at 1500 mg, iv infusion for 1 hr as single dose; format: ADME, organism-based; conditions: read-out: Vdss
# Outline: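 Healthy males got 1500 mg by 1-h IV infusion. Plasma (K2EDTA) was sampled to 72 h, plus 96, 144 and 336 h. Parent was measured by a validated LC/MS/MS method after methanol/formic acid precipitation with a stable-isotope internal standard (range 5–10,000 ng/ml). Vss = CL × MRT from noncompartmental analysis.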
# [6] = Half life in healthy human plasma at 1500 mg, iv infusion for 1 hr as single dose; format: ADME, organism-based
# Outline: (§2)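 Healthy men got a single 1500 mg [14C] dose by 1 h i.v. infusion. K2EDTA blood was sampled up to 336 h. Radioactivity in blood and plasma was measured by LSC, with AMS for plasma below LLQ. Parent and M3 were measured by LC/MS/MS (5–10,000 ng/ml range). Noncompartmental analysis used actual times, with t1/2 = ln2/λz and Tmax observed directly, timed from infusion start.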
# [7] = Tmax in healthy human plasma at 1500 mg, iv infusion for 1 hr as single dose; format: ADME, organism-based; outline: as §2
# [8] = Clearance in cynomolgus monkey at 35 mg/kg, iv administered as single infusion for 1 hr; format: ADME, organism-based, Macaca fascicularis; parameters: dose 35 mg/kg, route intravenous; conditions: in vivo
# Outline: (§3)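 Male cynomolgus monkeys given a 1-h i.v. infusion at 35 mg/kg (7 mg/ml in saline, pH 5, 5 ml/kg/h). Where 4-MP was used, it was given by oral gavage 1 h before infusion (8.75 mg/ml in water, 4 ml/kg). K2EDTA plasma was sampled from 0.5 to 120 h after infusion start. Parent and M3 were measured by LC/MS/MS after protein precipitation (range 100–200,000 ng/ml). Noncompartmental analysis used nominal times.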
# [9] = Volume of distribution at steady state in cynomolgus monkey at 35 mg/kg, iv administered as single infusion for 1 hr; format: ADME, organism-based, Macaca fascicularis; parameters: dose 35 mg/kg, route intravenous; conditions: in vivo, read-out: Vdss
# Outline: (§4)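 Cynomolgus monkeys got a 1-h IV infusion at 35 mg/kg (7 mg/ml in saline, pH 5), either alone or 1 h after oral gavage of 4-methylpyrazole (8.75 mg/ml in water, 4 ml/kg). Plasma (K2EDTA) was sampled to 120 h and assayed by protein precipitation and LC/MS/MS (range 100–200,000 ng/ml). Vss (CL × MRT) was derived by noncompartmental analysis on nominal times; values are for males.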
# [10] = Mean residence time in cynomolgus monkey at 35 mg/kg, iv administered as single infusion for 1 hr; format: ADME, organism-based, Macaca fascicularis; parameters: dose 35 mg/kg, route intravenous; conditions: in vivo
# Outline: (§5)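 Male cynomolgus monkeys received 35 mg/kg as a 1 h i.v. infusion (7 mg/ml in saline, pH 5; 5 ml/kg/h), either alone or 1 h after oral gavage of 4-MP (8.75 mg/ml in water, 4 ml/kg). Plasma was sampled from 0.5 to 120 h, and parent and M3 were measured by LC/MS/MS. Noncompartmental analysis used nominal times, with t1/2 = ln2/λz.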
# [11] = Half life in cynomolgus monkey at 35 mg/kg, iv administered as single infusion for 1 hr; format: ADME, organism-based, Macaca fascicularis; parameters: dose 35 mg/kg, route intravenous; conditions: in vivo; outline: as §5
# [12] = Tmax in cynomolgus monkey at 35 mg/kg, iv administered as single infusion for 1 hr; format: ADME, organism-based, Macaca fascicularis; parameters: dose 35 mg/kg, route intravenous; conditions: in vivo; outline: as §5
# [13] = AUC (0 to infinity) in cynomolgus monkey at 35 mg/kg, iv administered as single infusion for 1 hr followed single oral dose of 35 mg/kg 4-MP; format: ADME, organism-based, Macaca fascicularis; conditions: plasma; outline: as §3
# [14] = Cmax in cynomolgus monkey at 35 mg/kg, iv administered as single infusion for 1 hr followed single oral dose of 35 mg/kg 4-MP; format: ADME, organism-based, Macaca fascicularis; conditions: in vivo; outline: as §3
# [15] = Clearance in cynomolgus monkey at 35 mg/kg, iv administered as single infusion for 1 hr followed single oral dose of 35 mg/kg 4-MP; format: ADME, organism-based, Macaca fascicularis; conditions: in vivo; outline: as §3
# [16] = Volume of distribution at steady state in cynomolgus monkey at 35 mg/kg, iv administered as single infusion for 1 hr followed single oral dose of 35 mg/kg 4-MP; format: ADME, organism-based, Macaca fascicularis; conditions: in vivo, read-out: Vdss; outline: as §4
# [17] = Mean residence time in cynomolgus monkey at 35 mg/kg, iv administered as single infusion for 1 hr followed single oral dose of 35 mg/kg 4-MP; format: ADME, organism-based, Macaca fascicularis; conditions: in vivo; outline: as §5
# [18] = Half life in cynomolgus monkey at 35 mg/kg, iv administered as single infusion for 1 hr followed single oral dose of 35 mg/kg 4-MP; format: ADME, organism-based, Macaca fascicularis; conditions: in vivo; outline: as §5
# [19] = Tmax in cynomolgus monkey at 35 mg/kg, iv administered as single infusion for 1 hr followed single oral dose of 35 mg/kg 4-MP; format: ADME, organism-based, Macaca fascicularis; conditions: in vivo; outline: as §5
# [20] = Drug metabolism in human liver cytosol assessed as ADH-mediated (S)-3-(3-(aminomethyl)-1-hydroxy-1,3-dihydrobenzo[c][1,2]oxaborol-7-yloxy)propanoicacid formation at 50 to 500 uM by spectrophotometry in presence of NAD+; format: ADME; conditions: TDE = time-dependent effect
# [21] = Drug metabolism assessed as purified ADH (unknown origin)-mediated (S)-3-(3-(aminomethyl)-1-hydroxy-1,3-dihydrobenzo[c][1,2]oxaborol-7-yloxy)propanoicacid formation at 50 to 500 uM by spectrophotometry in presence of NAD+; format: ADME; conditions: human, TDE = time-dependent effect
# Liver cytosol = test: Drug metabolism in human liver cytosol assessed as (S)-3-(3-(aminomethyl)-1-hydroxy-1,3-dihydrobenzo[c][1,2]oxaborol-7-yloxy)propanoicacid formation at 50 to 500 uM after 3 hrs by spectrophotometry in presence of NAD+ and ADH inhibitor 4-MP; format: ADME
# [22] = AUC (0 to infinity) in cynomolgus monkey at 35 mg/kg, iv administered as single infusion for 1 hr; format: ADME, organism-based, Macaca fascicularis; parameters: time infinity, dose 35 mg/kg, route intravenous; conditions: plasma; outline: as §3
# [23] = Cmax in cynomolgus monkey at 35 mg/kg, iv administered as single infusion for 1 hr; format: ADME, organism-based, Macaca fascicularis; parameters: dose 35 mg/kg, route intravenous; conditions: in vivo; outline: as §3
# [24] = Drug recovery in healthy human urine treated with [14C]GSK2251052 at 1500 mg, iv infusion for 1 hr as single dose after 120 to 336 hrs by HPLC method; format: ADME, organism-based; conditions: in vivo, BLD = below limit of detection
# Outline: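 Urine pooled by weight per subject over 0–120 h; 120–336 h pools from all subjects combined into one composite. Centrifuged at ~21,000g, then supernatant profiled by HPLC (Atlantis T3, ammonium acetate pH 4.5/methanol, 30°C) with radiochemical detection plus MS identification. Results are % of dose, corrected for centrifugation recovery measured by triplicate LSC.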
# [25] = Drug recovery in healthy human feces treated with [14C]GSK2251052 at 1500 mg, iv infusion for 1 hr as single dose after 120 hrs by HPLC method; format: ADME, organism-based; conditions: in vivo
# Outline: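 Feces pooled over 0–120 h per subject by sample weight. About 1 g homogenate extracted twice with 4 volumes of acetonitrile:methanol:water:formic acid (50:25:25:1) under 20 min sonication. Extracts dried and reconstituted in water:methanol 90:10. Profiled by HPLC (Atlantis T3, ammonium acetate pH 4.5/methanol, 30°C) with fraction radiocounting and Orbitrap MS. Results given as % of dose, corrected for extraction recovery.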
# [26] = Drug recovery in healthy human feces treated with [14C]GSK2251052 at 1500 mg, iv infusion for 1 hr as single dose after 0 to 120 hrs by HPLC method; conditions: in vivo
compound,measurement,setting,value
Cl.NC[C@H]1OB(O)c2c(OCCCO)cccc21,AUC(0-t) at 1 h,[1],72300 ng·h/mL
same,AUC(0-inf),[2],72500 ng·h/mL
same,Cmax,[3],24600 ng/mL
same,clearance,[4],345 mL/min
same,Vd,[5],197 L
same,half-life,[6],696 min
same,Tmax,[7],55 min
same,clearance,[8],10 mL/min/kg
same,Vd,[9],3.04 L/kg
same,MRT,[10],4.9 h
same,half-life,[11],324 min
same,Tmax,[12],55.2 min
same,AUC(0-inf),[13],161 µg·h/mL
same,Cmax,[14],68.6 µg/mL
same,clearance,[15],3.67 mL/min/kg
same,Vd,[16],2.53 L/kg
same,MRT,[17],11 h
same,half-life,[18],552 min
same,Tmax,[19],55.2 min
same,Drug metabolism,[20],tde
same,Drug metabolism,[21],tde
same,Drug metabolism,Liver cytosol,metabolite_not_detected
same,AUC(0-inf),[22],60700 ng·h/mL
same,Cmax,[23],46000 ng/mL
NCC(O)c1cccc(OCCC(=O)O)c1O (stereo not drawn),Drug recovery,[24],BLD
same,Drug recovery,[25],1.4%
same,Drug recovery,[26],1.4%
NCC(O)c1cccc(OCCCO)c1O (stereo not drawn),Drug recovery,[24],BLD
